The nature of one series: RP-HPLC capacity factor. It is filed as physicochemical. Particulars: chromatographic, Grace Vydac C-18, 20-min gradient of 16-26% acetonitrile in 20 mM HCl, 1 mL/min.
In series [1] the target is T1, MC1 receptor (Mus musculus, UniProt Q01727). The series is described as follows: In vitro competitive binding assay against ^125I-. More on the design: species or system murine. The procedure, abridged: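 B16/F1 cells seeded at 2.5 × 10^5/well, grown overnight at 37 °C, then washed with binding medium (MEM, 25 mM HEPES pH 7.4, 0.2% BSA, 0.3 mM 1,10-phenanthroline). Incubated 2 h at 25 °C with ~30,000 cpm 125I-(Tyr2)-NDP-MSH plus test peptide at 10^-13 to 10^-6 M. Rinsed twice with ice-cold 0.2% BSA/0.01 M PBS (pH 7.4), lysed 5 min in 1 M NaOH, gamma-counted. Run in triplicate.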
T1 sequence (Q01727 whole entry): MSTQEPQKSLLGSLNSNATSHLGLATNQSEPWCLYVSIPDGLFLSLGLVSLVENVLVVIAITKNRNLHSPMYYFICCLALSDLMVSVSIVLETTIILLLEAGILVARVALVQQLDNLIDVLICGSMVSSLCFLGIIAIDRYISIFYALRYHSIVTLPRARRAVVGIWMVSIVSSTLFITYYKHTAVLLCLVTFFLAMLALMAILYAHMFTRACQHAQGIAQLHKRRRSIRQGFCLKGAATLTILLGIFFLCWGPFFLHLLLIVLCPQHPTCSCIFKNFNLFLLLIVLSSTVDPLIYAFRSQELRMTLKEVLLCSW

Series [2] concerns the target T1, MC1 receptor. Particulars: read-out: MC1 receptor binding affinity; B16/F1 cells; cited from earlier work.

Like-named read-outs stand apart in the source and are kept apart here. Positions of bridges follow the written chain, without caps; N, C: chain ends. Non-standard residues stand in square brackets, D forms with d. Residues, ends and D or L forms follow the SMILES beside them. Nle = CCCC[C@H](N)C(=O)O

On to `CC(C)[C@H](NC(=O)[C@@H]1CCCN1C(=O)[C@H](CCCNC(=N)N)NC(=O)[C@H](CS)NC(=O)[C@H](Cc1c[nH]c2ccccc12)NC(=O)[C@H](CCCNC(=N)N)NC(=O)[C@@H](Cc1ccccc1)NC(=O)[C@H](Cc1c[nH]cn1)NC(=O)[C@H](CCC(=O)O)NC(=O)[C@H](CS)NC(=O)[C@H](CS)NC(=O)[C@H](CCCCN)NC(=O)[C@@H]1CC(=O)N[C@@H](CCCNC(=N)N)C(=O)N[C@@H](Cc2ccccc2)C(=O)N[C@@H](CC(=O)O)C(=O)N[C@H](Cc2ccc(O)cc2)C(=O)N1)C(N)=O` [RFD-Lys-(Arg^11)CCMSH] (RFD[dY]DKCCEH[dF]RWCRPV-NH2; lactam N-5), for which the “Capacity factor (k')” value in the series “RP-HPLC capacity factor” is given as 3.77. The IC50 at MC1 receptor [1] came to 0.82 ± 0.06 nM. Consider `CCCC[C@@H]1NC(=O)[C@H](CCCNC(=N)N)NC(=O)C[C@@H](C(=O)N[C@@H](CCCCN)C(=O)N[C@@H](CS)C(=O)N[C@@H](CS)C(=O)N[C@@H](CCC(=O)O)C(=O)N[C@@H](Cc2c[nH]cn2)C(=O)N[C@H](Cc2ccccc2)C(=O)N[C@@H](CCCNC(=N)N)C(=O)N[C@@H](Cc2c[nH]c3ccccc23)C(=O)N[C@@H](CS)C(=O)N[C@@H](CCCNC(=N)N)C(=O)N2CCC[C@H]2C(=O)N[C@H](C(N)=O)C(C)C)NC(=O)[C@@H](Cc2ccc(O)cc2)NC(=O)[C@H](CC(=O)O)NC1=O` [RNleD-Lys-(Arg^11)CCMSH] (R[Nle]D[dY]DKCCEH[dF]RWCRPV-NH2; lactam N-5), for which, in “RP-HPLC capacity factor”, the “Capacity factor (k')” value is 4.36. On MC1 receptor [1], this molecule returned an IC50 of 2.99 ± 0.26 nM. With `CC(C)[C@H](NC(=O)[C@@H]1CCCN1C(=O)[C@H](CCCNC(=N)N)NC(=O)[C@H](CS)NC(=O)[C@H](Cc1c[nH]c2ccccc12)NC(=O)[C@H](CCCNC(=N)N)NC(=O)[C@@H](Cc1ccccc1)NC(=O)[C@H](Cc1c[nH]cn1)NC(=O)[C@H](CCC(=O)O)NC(=O)[C@H](CS)NC(=O)[C@H](CS)NC(=O)[C@H](CCCCN)NC(=O)[C@@H]1CC(=O)N[C@@H](CCCNC(=N)N)C(=O)N[C@@H](CO)C(=O)N[C@@H](CC(=O)O)C(=O)N[C@H](Cc2ccc(O)cc2)C(=O)N1)C(N)=O` [RSD-Lys-(Arg^11)CCMSH, c[Arg-Ser-Asp-DTyr-Asp]-Lys-Cys-Cys-Glu-His-DPhe-Arg-Trp-Cys-Arg-Pro-Val-NH2] (RSD[dY]DKCCEH[dF]RWCRPV-NH2; lactam N-5), the “Capacity factor (k')” value in “RP-HPLC capacity factor” is 2.19. On MC1 receptor [1], the IC50 amounted to 1.3 ± 0.36 nM. Regarding `CC(C)[C@H](NC(=O)[C@@H]1CCCN1C(=O)[C@H](CCCNC(=N)N)NC(=O)[C@H](CS)NC(=O)[C@H](Cc1c[nH]c2ccccc12)NC(=O)[C@H](CCCNC(=N)N)NC(=O)[C@@H](Cc1ccccc1)NC(=O)[C@H](Cc1c[nH]cn1)NC(=O)[C@H](CCC(=O)O)NC(=O)[C@H](CS)NC(=O)[C@H](CS)NC(=O)[C@H](CCCCN)NC(=O)[C@@H]1CC(=O)N[C@@H](CCCNC(=N)N)C(=O)N[C@H](Cc2ccccc2)C(=O)N[C@@H](CC(=O)O)C(=O)N[C@H](Cc2ccc(O)cc2)C(=O)N1)C(N)=O` [RfD-Lys-(Arg^11)CCMSH] (R[dF]D[dY]DKCCEH[dF]RWCRPV-NH2; lactam N-5), the IC50 at MC1 receptor [1] is 1.35 ± 0.08 nM. Consider “RGD-Lys-(Arg^11)CCMSH: cyclic RGD motif {Arg-Gly-Asp-DTyr-Asp} attached to [Cys^3,4,10, D-Phe^7, Arg^11]α-MSH3-13 peptide via a lysine linker (RGDYDKCCEHFRWCRPV; lactam cycle c[Arg1-Gly-Asp-dTyr-Asp5]; (Arg1 alpha-amine to Asp5 side-chain carboxyl); D-Tyr4; D-Phe11; C-terminal amide; Lys6 linker)”, for which, in the series with MC1 receptor [2], the IC50 is 2.1 nM.

The record behind these values is article PMC3880595 (Journal of medicinal chemistry, 2013).
